Measured values reported in ChEMBL document CHEMBL1146567, “Isolation and structure of ruprechstyril from Ruprechtia tangarana” (2003).
≈ marks a conversion by molar mass, not a printed value. Calls of active or inactive are those of the source. No cut-off for these calls is given here.

What was measured:
Escherichia coli = experiment: Antimicrobial activity against Escherichia coli up to 64 ug/mL by broth microdilution susceptibility assay; type: functional, organism-based
In short: (§1)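 Broth microdilution susceptibility testing. Growth inhibition read-out is reported as the minimum inhibitory concentration, in μg/mL.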

Neisseria gonorrhoeae = experiment: Antimicrobial activity against Neisseria gonorrhoeae up to 64 ug/mL by broth microdilution susceptibility assay; type: functional, organism-based; in short: as §1
Candida albicans = experiment: Antimicrobial activity against Candida albicans up to 64 ug/mL by broth microdilution susceptibility assay; type: functional, organism-based; in short: as §1
Enterococcus faecalis [1] = experiment: Antimicrobial activity against Enterococcus faecalis up to 64 ug/mL by broth microdilution susceptibility assay; type: functional, organism-based; in short: as §1
Staphylococcus aureus = experiment: Antimicrobial activity against Staphylococcus aureus up to 64 ug/mL by broth microdilution susceptibility assay; type: functional, organism-based; in short: as §1
[2] = tested on: Stenotrophomonas maltophilia; experiment: Antimicrobial activity against Stenotrophomonas maltophilia up to 64 ug/mL by broth microdilution susceptibility assay; type: functional, organism-based; in short: as §1
Cryptococcus neoformans = experiment: Antimicrobial activity against Cryptococcus neoformans up to 64 ug/mL by broth microdilution susceptibility assay; type: functional, organism-based; in short: as §1
Micrococcus luteus [3] = experiment: Antimicrobial activity against Micrococcus luteus up to 64 ug/mL by broth microdilution susceptibility assay; type: functional, organism-based; in short: as §1
P388 = experiment: Cytotoxicity against mouse P388 cells; type: functional
Streptococcus pneumoniae = experiment: Antimicrobial activity against Streptococcus pneumoniae up to 64 ug/mL by broth microdilution susceptibility assay; type: functional, organism-based; in short: as §1
Enterobacter cloacae = experiment: Antimicrobial activity against Enterobacter cloacae up to 64 ug/mL by broth microdilution susceptibility assay; type: functional, organism-based; in short: as §1
Enterococcus faecalis [4] = experiment: Antimicrobial activity against Enterococcus faecalis by broth microdilution susceptibility assay; type: functional
In short: (§2)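 Broth microdilution susceptibility testing; the value recorded is the minimum inhibitory concentration of growth, given in μg/mL, and sometimes reported as a range.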

Micrococcus luteus [5] = experiment: Antimicrobial activity against Micrococcus luteus by broth microdilution susceptibility assay; type: functional; in short: as §2

Compound | Activity (Escherichia coli) | Activity (Neisseria gonorrhoeae) | Activity (Candida albicans) | Activity (Enterococcus faecalis [1]) | Activity (Staphylococcus aureus) | Activity [2] | Activity (Cryptococcus neoformans) | Activity (Micrococcus luteus [3]) | Activity (P388) | Activity (Streptococcus pneumoniae) | Activity (Enterobacter cloacae) | MIC (Enterococcus faecalis [4]) [µg/mL] | MIC (Micrococcus luteus [5]) [µg/mL] | EC50 (P388; read-out: ED50 (the source's name)) [µg/mL]
COc1cc(C)c2c(=O)c3c(O)cc(OC)cc3oc2c1 | inactive | inactive | inactive | inactive | inactive | inactive | inactive | inactive | inactive | inactive | inactive |  |  | 
COC(=O)[C@]12Oc3ccc(-c4ccc5c(c4O)C(=O)C4=C(O)C[C@@H](C)[C@H](O)[C@@]4(C(=O)OC)O5)c(O)c3C(=O)C1=C(O)C[C@@H](C)[C@@H]2O [SECALONIC ACID A] |  |  |  |  |  |  |  |  |  |  |  | 32 (≈ 50.1 µM) | 4 (≈ 6.26 µM) | 3.5 (≈ 5.48 µM)
COC(=O)c1cc(O)cc(OC)c1Oc1cc(C)cc(O)c1C(=O)OC | inactive | inactive | inactive | inactive | inactive | inactive | inactive | inactive | inactive | inactive | inactive |  |  | 
CC[C@H](/C=C/[C@@H](C)[C@H]1CC[C@H]2[C@@H]3CC=C4C[C@@H](O)CC[C@]4(C)[C@H]3CC[C@]12C)C(C)C |  |  |  |  |  |  |  |  | inactive |  |  |  |  | 
COc1c(OC)c2oc(=O)c3cc(O)c(OC)c4oc(=O)c(c1O)c2c43 | inactive | inactive | inactive | inactive | inactive | inactive | inactive | inactive | inactive | inactive | inactive |  |  | 
COc1cc(C)c(C(=O)Oc2cc(C)c(C(=O)O)c(OC)c2)c(O)c1 | inactive | inactive | inactive | inactive | inactive | inactive | inactive | inactive | inactive | inactive | inactive |  |  | 
CCCCCc1cc2cc(OC)cc(O)c2c(=O)[nH]1 | inactive | inactive | inactive | inactive | inactive | inactive | inactive | inactive | inactive | inactive | inactive |  |  | 
